Source: ChEMBL document CHEMBL1134485, “Diguanidino and "reversed" diamidino 2,5-diarylfurans as antimicrobial agents” (2001)

Assays:
Aspergillus fumigatus [1] = assay: In vitro minimum fungicidal concentration required to inhibit Aspergillus fumigatus(MFC); type: functional
Summary of the method: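 Mould MFC: 100 µL aliquots from macrodilution tubes (RPMI 1640/MOPS pH 7.0, 0.5 × 10³ to 2.5 × 10³ CFU/mL conidial inoculum, 30 °C, 48-72 h, drug 100 to 0.09 µg/mL) showing complete growth inhibition plated on Sabouraud agar; MFC taken as lowest drug concentration giving three or fewer colonies.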

Aspergillus fumigatus [2] = assay: Antimicrobial activity against Aspergillus fumigatus (MIC); type: functional
Candida albicans [3] = assay: In vitro minimum fungicidal concentration against Candida albicans.; type: functional
Summary of the method: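 Yeast MFC: after broth macrodilution (RPMI 1640/MOPS pH 7.0, 0.5 × 10³ to 2.5 × 10³ CFU/mL, 35 °C, 48 h or 72 h for C. neoformans, drug 100 to 0.09 µg/mL), 100 µL from tubes with complete inhibition plated on Sabouraud agar; lowest concentration yielding three or fewer colonies recorded.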

Candida albicans [4] = assay: In vitro minimum inhibitory concentration against Candida albicans.; type: functional
[5] = tested on: Mycobacterium tuberculosis; assay: In vitro minimum inhibitory concentration required to inhibit Mycobacterium tuberculosis; type: functional
Summary of the method: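 M. tuberculosis H37Rv grown in BACTEC 12B medium; fluorometric broth microdilution (Microplate Alamar Blue Assay). […] MIC = lowest concentration reducing relative fluorescence units by ≥90% relative to control culture. Testing done by TAACF.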

Nucleic Acid [6] = tested on: Nucleic Acid
Nucleic Acid [7] = tested on: Nucleic Acid; remark: listed apart in the source

Question: Which results are given for `Cl.Cl.N=C(N)Nc1ccc(-c2ccc(-c3ccc(NC(=N)N)cc3Cl)o2)c(Cl)c1`?
Answer: MFC (Aspergillus fumigatus [1]): 100 µg/mL; MIC (Aspergillus fumigatus [2]): 100 µg/mL; MFC (Candida albicans [3]): 100 µg/mL; MIC (Candida albicans [4]): 10 µg/mL; MIC [5]: 4 µg/mL; ΔTm (Nucleic Acid [6]): 26.1; ΔTm (Nucleic Acid [7]): 4.7

Question: What does the source list for `COc1cc(NC(=N)N)ccc1-c1ccc(-c2ccc(NC(=N)N)cc2OC)o1.Cl.Cl`?
Answer: MFC (Aspergillus fumigatus [1]): 100 µg/mL; MIC (Aspergillus fumigatus [2]): 100 µg/mL; MFC (Candida albicans [3]): 100 µg/mL; MIC (Candida albicans [4]): 10 µg/mL; MIC [5]: 16 µg/mL; ΔTm (Nucleic Acid [6]): 15.2; ΔTm (Nucleic Acid [7]): 2.8
